Screens: PubChem BioAssay, Columbia University Molecular Screening Center
INS promoter act = TRM-6 insulin promoter activation; activation, % at 2 µM; AID 1296; 130,000 compounds, 0.81% hits; TRM-6 cells, insulin promoter eGFP reporter, imaging; plate-scaled: unstimulated 0, stimulated control 100;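 active = activation at 2 µM above a set limit, confirmed on inspection of the cell images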;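 also: share of cells whose green reporter signal exceeds an intensity cutoff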
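material = TRM-6 human fetal islet cells, insulin promoter–eGFP reporter | input = 1,000 TRM-6 cells seeded per well | benchmarks = stimulated versus unstimulated wells as plate controls | measured by = automated fluorescence imaging of paraformaldehyde-fixed, Hoechst-counterstained cells, green channel | schedule = compound exposure 48 h, 37 °C | reagent = tamoxifen at 0.75 µM added at seeding for reporter induction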
Numbers without * were called inactive; [ ] = dose if it differs, or a comment. This excerpt belongs to a sample that is enriched for hits.

SMILES | INS promoter act
Cc1ccc(NC(=O)CSCC(=O)Nc2ccc(N3CCOCC3)c(Cl)c2)cc1 | 0
CN(C)S(=O)(=O)c1cc(NC(=O)[C@H](Cc2ccccc2)N2C(=O)c3ccccc3C2=O)ccc1Cl | 414*
O=C(O)CCCC(=O)N1CCc2cc(S(=O)(=O)NCc3ccc(F)cc3)ccc21 | 0
O=C(Nc1ccccc1)c1ccc(=O)n(Cc2ccc(F)c(F)c2)c1 | -8
Cc1onc(-c2c(F)cccc2Cl)c1C(=O)NC(=S)NCc1cccnc1 | 0
CCc1cc2c(=O)c(-c3nc(C)cs3)coc2cc1OC(C)C(=O)NCCO (stereo unspecified) | -7
CC1(C)O[C@H]2OC([C@H](O)CON3C(=O)c4ccccc4C3=O)[C@H](O)[C@H]2O1 (stereo partly specified) | 264*
CC1=C(C(=O)OCc2ccccc2)C(c2ccccc2OC(F)F)NC(=O)N1 (stereo unspecified) | 300*
O=C(CCn1cnc(-c2ccccc2)c1-c1ccccc1)N/N=C/c1ccccc1O | 0
CC(=O)Nc1cccc(Oc2ccc(-c3noc(C)n3)cc2)c1 | 0
C/C(=N\NC(=O)CN1CCOCC1)C(C)(C)C | 8
COc1ccc(C(=O)Nn2c(SCC(=O)c3ccc(Cl)cc3)nc3ccccc3c2=O)cc1 | -83
O=C(CN1CCCc2ccccc21)NCc1ccccc1Cl | 9
CCOc1cccc(C(=O)NC2CCCCC2)c1 | 147
NC(=S)NNC(=O)C12CC3CC(CC(C3)C1)C2 | 8
O=C1c2cccc3cccc(c23)C(=O)N1CCCc1n[nH]c(=S)n1-c1ccccc1 | 0
Cn1nnnc1SCC(=O)NCc1ccccc1 | -93
COc1ccc(C2Nc3ccccc3C(=O)N2c2ccc(C)cc2)cc1Cn1nc(C)c([N+](=O)[O-])c1C (stereo unspecified) | 129*
Cc1cc(=O)[nH]c(-c2cccnc2)n1 | 7
Cc1nc(N2CCN(S(=O)(=O)c3ccccc3)CC2)c2cc(-c3ccccc3)sc2n1 | 81*
Cc1ccc(Sc2ncccc2COC(=O)Nc2c(C)cccc2C)cc1 | 110
CC(C)NC(=O)c1cc2ccccc2o1 | -27
CCCc1cc(=O)[nH]c(SCc2cccnc2)n1 | 342
Cc1ccc(CNC(=O)C2CCCN(S(=O)(=O)c3c(C)noc3C)C2)cc1 (stereo unspecified) | 114
COC(=O)c1ccncc1C(=O)Nc1ccc(F)cc1 | -7
SMILES | INS promoter act
CC(C)(C)c1cc(C(=O)N2CCN(c3ncccn3)CC2)ccn1 | -64
N#CC1=C(N)C2=C(N3CCCCC3)CCCC2C1(C#N)C#N (stereo unspecified) | -6
COc1ccc(F)cc1S(=O)(=O)NC1CCCC1 | 83*
COCCN(C(=O)c1ccco1)C(C(=O)NC1CCCC1)c1cccs1 (stereo unspecified) | 148
Cc1nnc(SCC(=O)NC(C)(C)C)n1C1CCCCC1 | -8
CN(C)c1ccc(/C=C/C=N/Nc2nc(N3CCOCC3)nc(N3CCOCC3)n2)cc1 | 8
CSc1nc2c(c(-c3ccccc3)c1C#N)CCC2 | 411*
C=CCNc1sc(C(=O)c2ccccc2)c(N)c1-c1nc2ccccc2s1 | 2
O=C(CN(c1ccccc1)S(=O)(=O)c1ccccc1)N/N=C/c1ccco1 | -8
COc1ccc(N(C(=O)c2ccco2)S(=O)(=O)c2cc(OC)ccc2OC)cc1 | 0
Nn1c(Cc2ccccc2)n[nH]c1=S | 486*
CCOCCCn1c(=S)[nH]c2cc(C(=O)N3CCC(C(N)=O)(N4CCCCC4)CC3)ccc2c1=O | -7
CCSCc1nnc(SCC(=O)Nc2cccc(SC)c2)n1C | 425*
O=C(NN1CCOCC1)c1ccc(S(=O)(=O)N2CCCCC2)cc1 | -6
CCN1CCC(NC(=O)Nc2cc(Cl)ccc2OC)CC1 | 0
Cc1ccccc1NC(=O)CSc1nc2n(n1)CCCCC2 | -4
c1ccc(-n2ncc3c(N4CCN(CCOc5cccc6ccccc56)CC4)ncnc32)cc1 | 4
CNC(=O)Nc1ccccc1C(=O)NCc1ccccc1 | -4
CSc1ccc(/C=N/NC(=O)c2ccc(O)cc2)cc1 | -6
CCCOc1cccc(NC(=O)OC2CCN(C)CC2)c1 | -8
COc1cc2[nH]ccc(=O)c2cc1OC | 0
CSc1cnc2c(N)nc(N(C)C)nc2n1 | 0
CC1CCCC(NC(=O)COC(=O)CCSc2ccccc2)C1C (stereo unspecified) | 0
Cc1c(/C=N\NC(=O)C2COc3ccc(C(C)(C)C)cc3O2)c2ccccc2n1C (stereo unspecified) | 0
CN(C)S(=O)(=O)c1ccc(N2CCCC2)c(C(=O)Nc2nc(-c3ccc(F)c(F)c3)cs2)c1 | 414*
SMILES | INS promoter act
CCOC(=O)c1c(C)oc2ccc(NS(=O)(=O)c3ccc4c5c(cccc35)C(=O)N4)cc12 | 506*
CC(NC(=O)CN1CCc2ccccc21)c1ccccc1 (stereo unspecified) | -3
O=C(CCl)Nc1cn(-c2ccccc2)nc1-c1ccccc1 | -7
CN(C)CCCNC(=O)C(=O)NCC1CCCO1 (stereo unspecified) | 294*
CCOC(=O)c1cccc(NC(=O)CSc2nnc(CNc3ccc(C)cc3)n2CC)c1 | 0
Cc1cc(Cl)c(OCCN2C(=O)NC(C)(C)C2=O)c(Br)c1 | 538*
O=C(CCCCCN1C(=O)c2ccccc2C1=O)Nc1ccc2c(c1)OCCO2 | 0
C=CCn1c(CCNC(=O)c2ccccc2F)nnc1SCC(=O)Nc1nc2ccccc2s1 | 3
C=CCn1cc(C(=O)OC)c(=O)c2cc(S(=O)(=O)N3CCC(C)CC3)ccc21 | 0
CCN(c1ccc(N=Cc2c(O)n(Cc3ccc(OC)cc3)c(=O)c3ccccc23)cc1)C(C)C | 471*
Cc1c(OCc2ccccc2)c(=O)ccn1Cc1ccc(Cl)cc1 | 6
S=C(c1ccc(-c2ccccc2Cl)o1)N1CCOCC1 | 7
Cc1cc(SCC(=O)c2cc3ccccc3o2)nc2ccccc12 | 8
COc1cc(C(=O)Nc2ccccn2)cc(OC)c1OC | 10
N#C/C(=C\Nc1ccccc1SC(F)(F)F)c1nc(-c2ccccc2)cs1 | 4
CC(=O)Nc1ccc(-c2csc(NCc3ccco3)n2)cc1 | 3
c1ccc(Cn2nnnc2C(c2cccnc2)N2CCN(C3CCCCC3)CC2)cc1 (stereo unspecified) | -4
O=C(O)CCC(=O)Nc1ccc(Br)c(Cl)c1 | -2
COc1ccc2c(C)cc(SCC#N)nc2c1 | 167*
O=C(C[n+]1ccccc1)Nc1ccccc1C(=O)O | 0
Cc1ccc(N(C(=O)Cn2nnc3ccccc32)C(C(=O)NCc2ccco2)c2ccc(C)o2)cc1 (stereo unspecified) | -8
Cc1cc(C)c(NC(=S)N(CCc2ccncc2)C(C)C)c(C)c1 | 7
CCOc1ccccc1NC1=C(Cl)C(=O)N(c2ccc(OC)cc2)C1=O | 3
O=C(c1cccc(NS(=O)(=O)c2cccc([N+](=O)[O-])c2)c1)N1CCOCC1 | 0
CCOC(=O)/C(=C\c1cccc(O)c1)c1nc2sc(C)c(C)c2c(=O)[nH]1 | 0
O=C(Nc1ccc(F)c(F)c1)c1ccco1 | -7
